From ChEMBL document CHEMBL4043093, “2-Oxo-3, 4-dihydropyrimido[4, 5-d]pyrimidinyl derivatives as new irreversible pan fibroblast growth factor receptor (FGFR) inhibitors” (Eur J Med Chem, 2017)

Legend:
Plasmodium falciparum = experiment: Inhibition of wild-type Plasmodium falciparum full length PK5 (M1 to N288 residues) expressed in HEK293 cells assessed as residual activity at 1000 nM after 30 mins by Kinomescan method relative to control; type: cell-based
In short: (§1)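 Single-point screen at a fixed 1 µM, run within a 456-kinase DiscoveRx KINOMEscan panel. Each kinase's read-out is Percent Control, i.e. signal relative to a control without compound. Hits were scored by a Percent Control < 35 cut-off, and an S(35) selectivity score was calculated across the non-mutant kinases.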

[1] = biological target: Cytoplasmic tyrosine-protein kinase BMX (Homo sapiens) (UniProt P51813); experiment: Inhibition of wild-type human full length BMX (M1 to H675 residues) expressed in Escherichia coli BL21 assessed as residual activity at 1000 nM after 30 mins by Kinomescan method relative to control; in short: as §1
Sequence of Cytoplasmic tyrosine-protein kinase BMX (Homo sapiens) (P51813 whole entry, the tested form may be a part): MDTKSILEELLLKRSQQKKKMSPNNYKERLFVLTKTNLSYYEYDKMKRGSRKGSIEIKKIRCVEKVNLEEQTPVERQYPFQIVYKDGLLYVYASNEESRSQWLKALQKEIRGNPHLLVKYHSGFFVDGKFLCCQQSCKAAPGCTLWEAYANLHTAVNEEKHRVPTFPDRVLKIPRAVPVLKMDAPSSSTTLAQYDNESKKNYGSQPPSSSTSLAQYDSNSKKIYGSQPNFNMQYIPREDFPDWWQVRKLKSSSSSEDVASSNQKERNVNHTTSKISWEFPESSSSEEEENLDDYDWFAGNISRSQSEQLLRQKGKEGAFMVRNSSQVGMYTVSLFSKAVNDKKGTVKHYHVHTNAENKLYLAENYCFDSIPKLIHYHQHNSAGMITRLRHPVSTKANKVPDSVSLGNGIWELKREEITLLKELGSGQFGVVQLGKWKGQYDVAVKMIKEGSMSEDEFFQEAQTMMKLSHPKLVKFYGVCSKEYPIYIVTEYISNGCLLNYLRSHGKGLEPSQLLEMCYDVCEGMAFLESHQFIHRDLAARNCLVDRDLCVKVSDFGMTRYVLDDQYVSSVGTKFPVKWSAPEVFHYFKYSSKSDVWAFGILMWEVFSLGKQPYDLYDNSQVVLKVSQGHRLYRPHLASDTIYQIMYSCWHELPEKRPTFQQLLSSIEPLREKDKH

[2] = biological target: Serine/threonine-protein kinase SIK1 (Homo sapiens) (UniProt P57059); experiment: Inhibition of wild-type human partial length SIK (M1 to Y304 residues) expressed in Escherichia coli BL21 assessed as residual activity at 1000 nM after 30 mins by Kinomescan method relative to control
Sequence of Serine/threonine-protein kinase SIK1 (Homo sapiens) (P57059 whole entry, the tested form may be a part): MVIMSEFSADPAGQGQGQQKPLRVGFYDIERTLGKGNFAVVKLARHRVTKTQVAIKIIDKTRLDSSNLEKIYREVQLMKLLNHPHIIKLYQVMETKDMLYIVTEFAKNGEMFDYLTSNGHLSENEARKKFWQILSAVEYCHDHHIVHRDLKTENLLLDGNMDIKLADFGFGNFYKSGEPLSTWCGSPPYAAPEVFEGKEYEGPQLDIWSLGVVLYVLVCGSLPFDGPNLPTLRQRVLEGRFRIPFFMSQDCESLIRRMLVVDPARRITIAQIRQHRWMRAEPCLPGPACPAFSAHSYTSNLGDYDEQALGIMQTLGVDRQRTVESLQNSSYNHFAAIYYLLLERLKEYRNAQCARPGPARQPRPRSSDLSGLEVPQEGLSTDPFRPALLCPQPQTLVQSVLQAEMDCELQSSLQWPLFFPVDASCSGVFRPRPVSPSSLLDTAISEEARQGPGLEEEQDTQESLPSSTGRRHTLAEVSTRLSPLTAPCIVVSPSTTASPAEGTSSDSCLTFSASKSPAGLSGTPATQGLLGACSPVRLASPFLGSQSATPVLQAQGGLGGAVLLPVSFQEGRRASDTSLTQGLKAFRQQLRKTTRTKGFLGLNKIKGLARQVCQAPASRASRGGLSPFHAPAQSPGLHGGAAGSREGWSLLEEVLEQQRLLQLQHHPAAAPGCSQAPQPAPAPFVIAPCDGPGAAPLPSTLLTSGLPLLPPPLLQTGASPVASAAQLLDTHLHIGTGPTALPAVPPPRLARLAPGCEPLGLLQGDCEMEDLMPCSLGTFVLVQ

[3] = biological target: NUAK family SNF1-like kinase 1 (Homo sapiens) (UniProt O60285); experiment: Inhibition of wild-type human partial length ARK5 (E25 to I332 residues) expressed in Escherichia coli BL21 assessed as residual activity at 1000 nM after 30 mins by Kinomescan method relative to control
Sequence of NUAK family SNF1-like kinase 1 (Homo sapiens) (O60285 whole entry, the tested form may be a part): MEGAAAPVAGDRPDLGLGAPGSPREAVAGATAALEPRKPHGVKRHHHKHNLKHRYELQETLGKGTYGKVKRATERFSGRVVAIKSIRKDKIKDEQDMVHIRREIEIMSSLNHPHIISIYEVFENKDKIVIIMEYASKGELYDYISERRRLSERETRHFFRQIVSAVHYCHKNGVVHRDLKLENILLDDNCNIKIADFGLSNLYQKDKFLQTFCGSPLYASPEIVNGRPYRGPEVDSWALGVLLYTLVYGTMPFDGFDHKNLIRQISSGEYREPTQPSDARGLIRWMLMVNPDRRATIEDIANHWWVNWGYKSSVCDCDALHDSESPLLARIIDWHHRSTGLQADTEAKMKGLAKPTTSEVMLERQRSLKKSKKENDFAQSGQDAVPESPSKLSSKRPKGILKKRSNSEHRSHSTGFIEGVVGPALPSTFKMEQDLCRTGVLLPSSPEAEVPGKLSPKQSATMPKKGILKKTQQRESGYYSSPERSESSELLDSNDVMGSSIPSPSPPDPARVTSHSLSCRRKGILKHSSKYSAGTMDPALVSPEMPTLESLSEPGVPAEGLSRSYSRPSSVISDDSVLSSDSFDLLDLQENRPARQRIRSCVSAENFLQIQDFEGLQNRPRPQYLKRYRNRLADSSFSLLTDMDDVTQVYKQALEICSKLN

[4] = biological target: Hepatocyte growth factor receptor (Homo sapiens) (UniProt P08581); experiment: Inhibition of wild-type human partial length MET (D1010 to S1367 residues) expressed in Escherichia coli BL21 assessed as residual activity at 1000 nM after 30 mins by Kinomescan method relative to control
[5] = biological target: Serine/threonine-protein kinase WNK3 (Homo sapiens) (UniProt Q9BYP7); experiment: Inhibition of wild-type human partial length WNK3 (M1 to D434 residues) expressed in HEK293 cells assessed as residual activity at 1000 nM after 30 mins by Kinomescan method relative to control; type: cell-based
[6] = biological target: Serine/threonine-protein kinase 24 (Homo sapiens) (UniProt Q9Y6E0); experiment: Inhibition of wild-type human partial length MST3 (A30 to S311 residues) expressed in Escherichia coli BL21 assessed as residual activity at 1000 nM after 30 mins by Kinomescan method relative to control
Sequence of Serine/threonine-protein kinase 24 (Homo sapiens) (Q9Y6E0 whole entry, looked up, the tested form may be a part): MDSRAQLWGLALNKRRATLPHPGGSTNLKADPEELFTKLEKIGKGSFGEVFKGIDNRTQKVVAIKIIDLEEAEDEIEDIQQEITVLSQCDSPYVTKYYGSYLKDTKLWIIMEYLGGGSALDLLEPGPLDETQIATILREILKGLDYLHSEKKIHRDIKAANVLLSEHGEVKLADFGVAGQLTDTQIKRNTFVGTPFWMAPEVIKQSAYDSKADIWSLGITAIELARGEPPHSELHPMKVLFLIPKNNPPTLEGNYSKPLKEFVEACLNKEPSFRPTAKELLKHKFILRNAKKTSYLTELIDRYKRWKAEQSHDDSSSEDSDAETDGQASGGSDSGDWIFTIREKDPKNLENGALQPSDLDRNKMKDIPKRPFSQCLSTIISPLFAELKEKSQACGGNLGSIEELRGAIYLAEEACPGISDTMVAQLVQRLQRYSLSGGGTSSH

[7] = biological target: Calcium/calmodulin-dependent protein kinase type II subunit delta (Homo sapiens) (UniProt Q13557); experiment: Inhibition of wild-type human partial length CAMK2D (M1 to E329 residues) expressed in Escherichia coli BL21 assessed as residual activity at 1000 nM after 30 mins by Kinomescan method relative to control
Sequence of Calcium/calmodulin-dependent protein kinase type II subunit delta (Homo sapiens) (Q13557 whole entry, the tested form may be a part): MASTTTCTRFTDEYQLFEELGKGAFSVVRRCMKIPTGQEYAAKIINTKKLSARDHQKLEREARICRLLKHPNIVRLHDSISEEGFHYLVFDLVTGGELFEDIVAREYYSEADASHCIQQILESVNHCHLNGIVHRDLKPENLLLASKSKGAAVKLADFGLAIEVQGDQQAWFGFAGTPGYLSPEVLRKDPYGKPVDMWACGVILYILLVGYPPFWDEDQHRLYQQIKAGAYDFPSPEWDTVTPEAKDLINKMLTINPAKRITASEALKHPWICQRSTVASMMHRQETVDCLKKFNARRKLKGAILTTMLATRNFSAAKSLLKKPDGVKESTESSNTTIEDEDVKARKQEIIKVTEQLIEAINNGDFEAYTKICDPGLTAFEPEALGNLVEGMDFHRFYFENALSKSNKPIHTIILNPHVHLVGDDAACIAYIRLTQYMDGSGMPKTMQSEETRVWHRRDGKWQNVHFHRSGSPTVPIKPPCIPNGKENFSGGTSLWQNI

[8] = biological target: Receptor tyrosine-protein kinase erbB-4 (Homo sapiens) (UniProt Q15303); experiment: Inhibition of wild-type human partial length ERBB4 (L690 to K994 residues) expressed in Escherichia coli BL21 assessed as residual activity at 1000 nM after 30 mins by Kinomescan method relative to control
[9] = biological target: Serine/threonine-protein kinase 33 (Homo sapiens) (UniProt Q9BYT3); experiment: Inhibition of wild-type human full length STK33 (M1 to L514 residues) expressed in Escherichia coli BL21 assessed as residual activity at 1000 nM after 30 mins by Kinomescan method relative to control
[10] = biological target: TGF-beta receptor type-2 (Homo sapiens) (UniProt P37173); experiment: Inhibition of wild-type human partial length TGFBR2 (I218 to K567 residues) expressed in Escherichia coli BL21 assessed as residual activity at 1000 nM after 30 mins by Kinomescan method relative to control
[11] = biological target: Inhibitor of nuclear factor kappa-B kinase subunit beta (Homo sapiens) (UniProt O14920); experiment: Inhibition of wild-type human full length IKK-beta (M1 to S756 residues) expressed in HEK293 cells assessed as residual activity at 1000 nM after 30 mins by Kinomescan method relative to control; type: cell-based
In short: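 Single-concentration screen at 1 µM across a 456-kinase KINOMEscan panel. The read-out is Percent Control for each kinase.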

[12] = biological target: Serine/threonine-protein kinase BRSK1 (Homo sapiens) (UniProt Q8TDC3); experiment: Inhibition of wild-type human partial length BRSK1 (M1 to E754 residues) expressed in Escherichia coli BL21 assessed as residual activity at 1000 nM after 30 mins by Kinomescan method relative to control
Sequence of Serine/threonine-protein kinase BRSK1 (Homo sapiens) (Q8TDC3 whole entry, the tested form may be a part): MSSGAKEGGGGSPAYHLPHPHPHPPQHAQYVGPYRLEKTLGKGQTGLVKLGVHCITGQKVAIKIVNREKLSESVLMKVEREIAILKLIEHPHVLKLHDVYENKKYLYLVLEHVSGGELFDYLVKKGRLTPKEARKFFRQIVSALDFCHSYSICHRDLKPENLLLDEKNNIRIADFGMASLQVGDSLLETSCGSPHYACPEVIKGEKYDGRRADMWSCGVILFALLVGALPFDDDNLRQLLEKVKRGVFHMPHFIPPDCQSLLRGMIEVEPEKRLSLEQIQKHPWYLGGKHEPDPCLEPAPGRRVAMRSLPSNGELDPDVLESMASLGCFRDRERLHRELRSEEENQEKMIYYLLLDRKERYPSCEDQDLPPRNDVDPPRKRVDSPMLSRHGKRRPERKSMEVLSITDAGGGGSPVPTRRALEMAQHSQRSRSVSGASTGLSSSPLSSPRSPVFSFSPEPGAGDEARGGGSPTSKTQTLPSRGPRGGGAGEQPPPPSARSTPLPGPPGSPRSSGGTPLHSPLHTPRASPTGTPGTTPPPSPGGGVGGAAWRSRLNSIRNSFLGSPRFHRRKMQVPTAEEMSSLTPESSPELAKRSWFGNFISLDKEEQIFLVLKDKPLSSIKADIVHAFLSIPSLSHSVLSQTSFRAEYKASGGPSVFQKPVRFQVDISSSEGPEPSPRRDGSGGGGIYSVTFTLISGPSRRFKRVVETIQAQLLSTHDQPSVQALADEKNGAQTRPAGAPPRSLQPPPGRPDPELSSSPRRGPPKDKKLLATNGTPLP

[13] = biological target: Phosphatidylinositol 4-phosphate 5-kinase type-1 alpha (Homo sapiens) (UniProt Q99755); experiment: Inhibition of wild-type human full length PIP5K1A (M1 to H562 residues) expressed in Escherichia coli BL21 assessed as residual activity at 1000 nM after 30 mins by Kinomescan method relative to control
Sequence of Phosphatidylinositol 4-phosphate 5-kinase type-1 alpha (Homo sapiens) (Q99755 whole entry, the tested form may be a part): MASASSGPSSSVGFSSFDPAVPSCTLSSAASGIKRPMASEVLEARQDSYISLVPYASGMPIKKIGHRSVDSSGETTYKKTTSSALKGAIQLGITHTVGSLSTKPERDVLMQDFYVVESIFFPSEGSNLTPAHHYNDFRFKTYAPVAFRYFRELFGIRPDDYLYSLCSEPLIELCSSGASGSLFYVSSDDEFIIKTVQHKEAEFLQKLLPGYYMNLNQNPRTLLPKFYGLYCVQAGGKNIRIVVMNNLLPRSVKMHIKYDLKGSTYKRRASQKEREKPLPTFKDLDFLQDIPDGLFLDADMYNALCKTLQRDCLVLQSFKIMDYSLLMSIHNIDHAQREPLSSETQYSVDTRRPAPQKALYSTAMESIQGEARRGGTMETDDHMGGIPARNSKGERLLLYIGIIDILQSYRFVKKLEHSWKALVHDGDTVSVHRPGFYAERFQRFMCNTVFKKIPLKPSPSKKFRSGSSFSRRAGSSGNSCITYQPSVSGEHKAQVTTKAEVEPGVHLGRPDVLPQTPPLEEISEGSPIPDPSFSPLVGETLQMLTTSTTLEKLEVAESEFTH
In short: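 Single-concentration screen at 1 µM against a 456-kinase panel (KINOMEscan). Read-out is Percent Control for each kinase. Across the 403 non-mutant kinases, an S(35) selectivity score was derived as the fraction of kinases with Percent Control < 35.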

[14] = biological target: Cyclin-dependent kinase 5 (Homo sapiens) (UniProt Q00535); experiment: Inhibition of wild-type human full length CDK5 (M1 to P292 residues) expressed in Escherichia coli BL21 assessed as residual activity at 1000 nM after 30 mins by Kinomescan method relative to control; in short: as §1
[15] = system: Phosphatidylinositol 4,5-bisphosphate 3-kinase catalytic subunit alpha isoform (Homo sapiens), P42336 [E542K]; experiment: Inhibition of human partial length PIK3CA E542K mutant (R108 to N1068 residues) expressed in HEK293 cells assessed as residual activity at 1000 nM after 30 mins by Kinomescan method relative to control; type: cell-based
In short: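 KINOMEscan binding panel of 456 kinases, with the test compound at a single concentration of 1 µM. Read-out is Percent Control.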

[16] = biological target: Ephrin type-A receptor 4 (Homo sapiens) (UniProt P54764); experiment: Inhibition of wild-type human partial length EPHA4 (T601 to R897 residues) expressed in Escherichia coli BL21 assessed as residual activity at 1000 nM after 30 mins by Kinomescan method relative to control
[17] = biological target: Serine/threonine-protein kinase TAO1 (Homo sapiens) (UniProt Q7L7X3); experiment: Inhibition of wild-type human partial length TAOK1 (M1 to A320 residues) expressed in HEK293 cells assessed as residual activity at 1000 nM after 30 mins by Kinomescan method relative to control; type: cell-based
[18] = biological target: Casein kinase I isoform gamma-1 (Homo sapiens) (UniProt Q9HCP0); experiment: Inhibition of wild-type human partial length CSNK1G1 (T15 to S353 residues) expressed in Escherichia coli BL21 assessed as residual activity at 1000 nM after 30 mins by Kinomescan method relative to control
[19] = system: Proto-oncogene tyrosine-protein kinase receptor Ret (Homo sapiens), P07949 [V804L]; experiment: Inhibition of human partial length RET V804L mutant (E713 to D1014 residues) expressed in Escherichia coli BL21 assessed as residual activity at 1000 nM after 30 mins by Kinomescan method relative to control; in short: as §1
[20] = biological target: RAC-beta serine/threonine-protein kinase (Homo sapiens) (UniProt P31751); experiment: Inhibition of wild-type human partial length AKT2 expressed in Escherichia coli BL21 assessed as residual activity at 1000 nM after 30 mins by Kinomescan method relative to control
Sequence of RAC-beta serine/threonine-protein kinase (Homo sapiens) (P31751 whole entry): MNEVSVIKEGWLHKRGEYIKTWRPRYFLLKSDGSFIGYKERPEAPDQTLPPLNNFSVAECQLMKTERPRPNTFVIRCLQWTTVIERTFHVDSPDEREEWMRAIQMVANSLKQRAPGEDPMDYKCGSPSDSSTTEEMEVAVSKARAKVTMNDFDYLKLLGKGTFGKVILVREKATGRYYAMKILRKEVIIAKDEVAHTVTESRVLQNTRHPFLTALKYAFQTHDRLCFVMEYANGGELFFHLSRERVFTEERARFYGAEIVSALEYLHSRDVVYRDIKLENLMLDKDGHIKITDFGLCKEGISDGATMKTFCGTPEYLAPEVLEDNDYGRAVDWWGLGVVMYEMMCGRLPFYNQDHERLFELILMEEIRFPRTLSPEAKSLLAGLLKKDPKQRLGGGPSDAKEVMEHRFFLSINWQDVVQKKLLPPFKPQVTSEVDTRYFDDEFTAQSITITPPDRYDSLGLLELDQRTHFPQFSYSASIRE

`COc1cc(OC)c(Cl)c(N2Cc3cnc(Nc4ccc(F)cc4)nc3N(C3CCN(C(=O)/C=C/CN(C)C)CC3)C2=O)c1Cl` gave an Activity (Plasmodium falciparum) of 100%, an Activity [1] of 99% and an Activity [2] of 19%. It also gave an Activity [3] of 100%, an Activity [4] of 96% and an Activity [5] of 86%. It also gave an Activity [6] of 68%, an Activity [7] of 100% and an Activity [8] of 98%. It also gave an Activity [9] of 100%, an Activity [10] of 91% and an Activity [11] of 100%. It also gave an Activity [12] of 100%, an Activity [13] of 100% and an Activity [14] of 100%. The Activity [15] was 86%, the Activity [16] was 100% and the Activity [17] was 13%. The Activity [18] was 82%, the Activity [19] was 94% and the Activity [20] was 92%.
